Assay results reported in ChEMBL document CHEMBL4038273, “MAO enzymes inhibitory activity of new benzimidazole derivatives including hydrazone and propargyl side chains” (Eur J Med Chem, 2017).

How the values were obtained:
[1] = organism: Homo sapiens; assay: Selectivity index, ratio of IC50 for recombinant human MAO-A expressed in baculovirus infected BTI insect cells to IC50 for recombinant human MAO-B expressed in baculovirus infected BTI insect cells
Summary of the method: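 Selectivity index calculated as IC50(MAO-A)/IC50(MAO-B), with both IC50 values from the fluorometric tyramine/HRP/Amplex Red inhibition assay.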

[2] = tested on: Salmonella typhimurium; assay: Genotoxicity in Salmonella typhimurium TA98 assessed as increase in number of revertants at 0.156 mg/ml in absence of aroclor-1254-induced Sprague-Dawley rat liver microsomal S9 fraction by Ames-MPF assay relative to baseline; type: toxicity; conditions: salmonella enterica subsp. enterica serovar typhimurium, microsomes
Summary of the method: (§1)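 AmesMPF 98/100 fluctuation format with S. typhimurium TA98 (frameshift) and TA100 (base-pair substitution), run with and without S9. Compounds were made up in DMSO at 0.156–5 mg/mL, six levels; solvent control was 4% DMSO. With S9, positive controls were 2-aminoanthracene at 1 µg/mL (TA98) and 2.5 µg/mL (TA100). Wells turned yellow by pH drop were scored positive. Fold over baseline is mean positive wells divided by (zero-dose mean + 1 SD). Student's t-test, p<0.05.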

[3] = tested on: Salmonella typhimurium; assay: Genotoxicity in Salmonella typhimurium TA100 assessed as increase in number of revertants at 1.25 mg/ml in absence of aroclor-1254-induced Sprague-Dawley rat liver microsomal S9 fraction by Ames-MPF assay relative to baseline; type: toxicity; conditions: salmonella enterica subsp. enterica serovar typhimurium, microsomes; summary of the method: as §1
[4] = tested on: Salmonella typhimurium; assay: Genotoxicity in Salmonella typhimurium TA98 assessed as increase in number of revertants at 0.625 mg/ml in presence of aroclor-1254-induced Sprague-Dawley rat liver microsomal S9 fraction by Ames-MPF assay relative to baseline; type: toxicity; conditions: salmonella enterica subsp. enterica serovar typhimurium, microsomes; summary of the method: as §1
[5] = tested on: Salmonella typhimurium; assay: Genotoxicity in Salmonella typhimurium TA100 assessed as increase in number of revertants at 2.5 mg/ml in absence of aroclor-1254-induced Sprague-Dawley rat liver microsomal S9 fraction by Ames-MPF assay relative to baseline; type: toxicity; conditions: salmonella enterica subsp. enterica serovar typhimurium, microsomes; summary of the method: as §1
[6] = tested on: NIH3T3; assay: Cytotoxicity against mouse NIH/3T3 cells by MTT assay; type: cell-based
Summary of the method: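 NIH/3T3 mouse embryonic fibroblasts seeded at 1x10^4 cells per well and grown per supplier recommendations. Compounds tested over 0.0316-1000 µM by MTT reduction to formazan; IC50 determined.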

[7] = tested on: Salmonella typhimurium; assay: Genotoxicity in Salmonella typhimurium TA100 assessed as increase in number of revertants at 0.156 mg/ml in presence of aroclor-1254-induced Sprague-Dawley rat liver microsomal S9 fraction by Ames-MPF assay relative to baseline; type: toxicity; conditions: salmonella enterica subsp. enterica serovar typhimurium, microsomes; summary of the method: as §1
[8] = tested on: Salmonella typhimurium; assay: Genotoxicity in Salmonella typhimurium TA100 assessed as increase in number of revertants at 5 mg/ml in absence of aroclor-1254-induced Sprague-Dawley rat liver microsomal S9 fraction by Ames-MPF assay relative to baseline; type: toxicity; conditions: salmonella enterica subsp. enterica serovar typhimurium, microsomes; summary of the method: as §1
[9] = tested on: Salmonella typhimurium; assay: Genotoxicity in Salmonella typhimurium TA98 assessed as increase in number of revertants at 0.3125 mg/ml in presence of aroclor-1254-induced Sprague-Dawley rat liver microsomal S9 fraction by Ames-MPF assay relative to baseline; type: toxicity; conditions: salmonella enterica subsp. enterica serovar typhimurium, microsomes; summary of the method: as §1
[10] = tested on: Salmonella typhimurium; assay: Genotoxicity in Salmonella typhimurium TA100 assessed as increase in number of revertants at 5 mg/ml in presence of aroclor-1254-induced Sprague-Dawley rat liver microsomal S9 fraction by Ames-MPF assay relative to baseline; type: toxicity; conditions: salmonella enterica subsp. enterica serovar typhimurium, microsomes; summary of the method: as §1
[11] = tested on: Salmonella typhimurium; assay: Genotoxicity in Salmonella typhimurium TA100 assessed as increase in number of revertants at 0.156 mg/ml in absence of aroclor-1254-induced Sprague-Dawley rat liver microsomal S9 fraction by Ames-MPF assay relative to baseline; type: toxicity; conditions: salmonella enterica subsp. enterica serovar typhimurium, microsomes; summary of the method: as §1
[12] = tested on: Salmonella typhimurium; assay: Genotoxicity in Salmonella typhimurium TA98 assessed as increase in number of revertants at 5 mg/ml in presence of aroclor-1254-induced Sprague-Dawley rat liver microsomal S9 fraction by Ames-MPF assay relative to baseline; type: toxicity; conditions: salmonella enterica subsp. enterica serovar typhimurium, microsomes; summary of the method: as §1
[13] = tested on: Salmonella typhimurium; assay: Genotoxicity in Salmonella typhimurium TA98 assessed as increase in number of revertants at 1.25 mg/ml in absence of aroclor-1254-induced Sprague-Dawley rat liver microsomal S9 fraction by Ames-MPF assay relative to baseline; type: toxicity; conditions: salmonella enterica subsp. enterica serovar typhimurium, microsomes; summary of the method: as §1
[14] = biological target: T1, Amine oxidase [flavin-containing] B (Homo sapiens, UniProt P27338); assay: Non-competitive inhibition of recombinant human MAO-B expressed in baculovirus infected BTI insect cells using varying levels of tyramine as substrate pretreated for 30 mins followed by substrate addition measured for 30 mins by Line-weaver burk plot method
T1 sequence (P27338 whole entry): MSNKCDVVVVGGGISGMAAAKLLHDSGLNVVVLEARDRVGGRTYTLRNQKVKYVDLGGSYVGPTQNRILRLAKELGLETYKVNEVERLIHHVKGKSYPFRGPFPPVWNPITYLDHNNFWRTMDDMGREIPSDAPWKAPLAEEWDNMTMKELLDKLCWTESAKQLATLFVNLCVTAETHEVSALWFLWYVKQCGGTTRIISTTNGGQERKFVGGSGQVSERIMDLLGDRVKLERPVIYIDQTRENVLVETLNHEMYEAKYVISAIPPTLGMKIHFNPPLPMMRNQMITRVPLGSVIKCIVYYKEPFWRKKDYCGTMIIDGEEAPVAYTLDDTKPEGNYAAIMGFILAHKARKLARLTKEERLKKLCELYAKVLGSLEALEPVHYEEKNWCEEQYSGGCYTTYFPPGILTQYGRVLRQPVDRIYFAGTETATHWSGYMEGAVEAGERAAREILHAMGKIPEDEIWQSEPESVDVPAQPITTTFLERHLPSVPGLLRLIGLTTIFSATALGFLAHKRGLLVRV
Summary of the method: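 hMAO-B preincubated 30 min at 37°C with inhibitor at five concentrations. Working solution with tyramine at 20, 10, 5, 2.5, 1.25 and 0.625 µM then added, and fluorescence (Ex/Em 535/587 nm) followed for 30 min alongside an inhibitor-free run; quadruplicate. Inhibition type from Lineweaver-Burk plots; Ki from x-intercept of Vmax replotted against inhibitor concentration.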

Ki [14] [µM] | Compound | Ratio IC50 [1] | fold change (FC) [2] | fold change (FC) [3] | fold change (FC) [4] | fold change (FC) [5] | IC50 [6] [µM] | fold change (FC) [7] | fold change (FC) [8] | fold change (FC) [9] | fold change (FC) [10] | fold change (FC) [11] | fold change (FC) [12] | fold change (FC) [13]
– | C#CCn1c(-c2ccc(C(=O)N/N=C/c3ccc(F)cc3)cc2)nc2ccccc21 | 6.26 | 0.68 | 0.59 | 2.01 | 1.78 | ≥ 1000 | 0.79 | 1.63 | 2.13 | 1.94 | 0.89 | 3.07 | 0.28
0.15 to 0.151 | C#CCn1c(-c2ccc(C(=O)N/N=C/c3cccnc3)cc2)nc2ccccc21 | 128 | 1.03 | 0.64 | 0.35 | 0.74 | 316 | 0.53 | 0.89 | 0.35 | 0.07 | 0.74 | 0 | 0.68
